{"source": "paper PMC5198968", "about": "(Cancer Science, 2016)", "key": {"[1]": {"system": "Japanese patients with advanced hepatocellular carcinoma", "test": "Phase I dose escalation: dose-limiting toxicities and maximum tolerated dose", "type": "in vivo, human", "outline": "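Doses started at 150 mg b.i.d. (group I) or 100 mg b.i.d. (group II) and escalated to 200 mg, with 3–9 patients per level. DLTs were drug-related AEs in cycle 1: grade 4 neutropenia lasting ≥8 days, febrile neutropenia or thrombocytopenia, most non-hematological grade ≥3 events, or defined liver-enzyme or bilirubin rises. Escalation required DLT incidence <33.3% (0/3, 1/6, 2/9). Twelve patients were added at the MTD.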"}, "[2]": {"system": "patients with advanced solid tumors", "conditions": "phase I studies in advanced solid tumors; cited from earlier work"}, "[3]": {"system": "Japanese patients with advanced hepatocellular carcinoma", "test": "Efficacy: tumor response", "type": "in vivo, human"}, "[4]": {"test": "Pharmacokinetics in plasma and urine", "type": "in vivo, human", "conditions": "for half-life: human, plasma, oral, t ½,ss, gMean (gCV%)", "outline": "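Oral dosing twice daily, at 100, 150 or 200 mg depending on group. Blood was drawn predose and 1, 2, 3, 4, 6, 8, 10 and 24 h postdose on cycle 1 day 15, plus predose and 2 h postdose on cycle 2 days 1 and 15. Urine was collected over 24 h on cycle 1 day 15 and stored at −20°C or below. Analysis was by LC-MS/MS, with non-compartmental parameters, in treated patients with an evaluable PK end-point.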"}, "[5]": {"conditions": "200 mg b.i.d., expansion cohort"}, "[6]": {"conditions": "dose-normalized AUC at steady state"}}, "note": "Entries after “also recorded” stand apart in the source; their conditions may differ."}
{"smiles": "COC(=O)c1ccc2c(c1)NC(=O)/C2=C(\\Nc1ccc(N(C)C(=O)CN2CCN(C)CC2)cc1)c1ccccc1", "note": "[nintedanib]", "values": [{"measurement": "DLT of grade 3 diarrhea", "setting": "[1]; [5]", "result": "one patient in group I"}, {"measurement": "DLT of grade 3 drug-induced liver injury", "setting": "[1]; [5]", "result": "one patient in each group"}, {"measurement": "Patients who experienced a DLT", "setting": "[1]; 200 mg b.i.d., including expansion cohort, of 19 patients", "result": "three"}, {"measurement": "Maximum tolerated dose (MTD)", "setting": "[1]; both groups (mild and moderate liver impairment), oral, 28-day cycles", "result": 200, "unit": "mg b.i.d."}, {"measurement": "DLT during the MTD period (cycle 1)", "setting": "[1]; group I (150, 200 mg b.i.d.) and group II (100, 150, 200 mg b.i.d.), dose escalation", "result": "No dose‐limiting toxicities were reported; also recorded: No patient experienced a DLT"}, {"measurement": "Primary DLT", "setting": "[2]", "result": "elevated liver enzymes"}, {"measurement": "Objective tumor response (RECIST 1.0, investigator assessment)", "setting": "[3]; both groups", "result": "no complete or partial responses"}, {"measurement": "Stable disease", "setting": "[3]; group I (12 patients; 10 treated at the MTD)", "result": 75.0, "unit": "%"}, {"measurement": "Patients with response by AFP (decline from baseline of >20% in AFP levels)", "setting": "[3]; group I, nine patients (56.3%) evaluable", "result": "three"}, {"measurement": "Patients who had progressed at the time of analysis", "setting": "[3]; group I, of 16 patients", "result": 15, "unit": "patients"}, {"measurement": "Median time to progression (TTP)", "setting": "[3]; group I, overall, 95% CI 1.05–5.52", "result": 2.8, "unit": "months"}, {"measurement": "Median time to progression (TTP)", "setting": "[3]; group I, prior sorafenib treatment, 95% CI 1.05–5.68", "result": 2.8, "unit": "months"}, {"measurement": "Median time to progression (TTP)", "setting": "[3]; group I, treated at the MTD of 200 mg b.i.d., 95% CI 1.05–5.52", "result": 2.8, "unit": "months"}, {"measurement": "Patients who had progressed at the time of analysis", "setting": "[3]; group II, all patients", "result": 14, "unit": "patients"}, {"measurement": "Patients with response by AFP", "setting": "[3]; group II, nine patients (64.3%) evaluable", "result": "three"}, {"measurement": "Median time to progression (TTP)", "setting": "[3]; group II, overall, 95% CI 0.95–6.70", "result": 3.2, "unit": "months"}, {"measurement": "Median time to progression (TTP)", "setting": "[3]; group II, prior sorafenib treatment, 95% CI 0.95–6.70", "result": 2.8, "unit": "months"}, {"measurement": "Median time to progression (TTP)", "setting": "[3]; group II, treated at the MTD of 200 mg b.i.d., 95% CI 0.95–5.62", "result": 2.8, "unit": "months"}, {"measurement": "Computed tomography finding in metastatic lymph node lesions", "setting": "[3]; one patient of group I, after 1 month of nintedanib treatment", "result": "tumor necrosis"}, {"measurement": "Stable disease", "setting": "[3]; patients in each group", "result": "> 75", "unit": "%"}, {"measurement": "Time at which plasma concentrations reached their maximum", "setting": "[4]; after multiple oral dose administration at steady state", "result": "3 to 4", "unit": "h"}, {"measurement": "Correlation between nintedanib exposure (AUCτ,ss,norm) and AST or ALT levels", "setting": "[4]; days 1–22 of cycle 1", "result": "no clear correlation"}, {"measurement": "Increase in AUCτ,ss,norm, Child–Pugh score 7 versus score 5 or 6", "setting": "[4]; [6]", "result": 37, "unit": "%"}, {"measurement": "Increase in AUCτ,ss,norm, group II versus group I", "setting": "[4]; [6]", "result": 26, "unit": "%"}, {"measurement": "half-life", "setting": "[4]; 100 mg, Group II (moderate liver impairment), 100 mg b.i.d., n = 2, steady state", "result": 2500, "unit": "min"}, {"measurement": "half-life", "setting": "[4]; 150 mg, Group I (mild liver impairment), 150 mg b.i.d., n = 3, steady state", "result": 1420, "unit": "min"}, {"measurement": "half-life", "setting": "[4]; 150 mg, Group II (moderate liver impairment), 150 mg b.i.d., n = 3, steady state", "result": 876, "unit": "min"}, {"measurement": "half-life", "setting": "[4]; 200 mg, Group I (mild liver impairment), 200 mg b.i.d., n = 9, steady state", "result": 996, "unit": "min"}, {"measurement": "half-life", "setting": "[4]; 200 mg, Group II (moderate liver impairment), 200 mg b.i.d. (n = 7), steady state", "result": 1060, "unit": "min"}, {"measurement": "Administered dose recovered in the urine", "setting": "[4]; over 24 hours after dosing at steady state", "result": "0.49–0.66%"}, {"measurement": "AUCτ,ss of individual patients with high exposure", "setting": "[4]; two patients in group I, 200 mg b.i.d. cohort", "result": 5700, "unit": "ng·h/mL"}]}
